Test results taken from ChEMBL document CHEMBL4354845, “Discovery and Structure-Activity Relationships of Nociceptin Receptor Partial Agonists That Afford Symptom Ablation in Parkinson's Disease Models” (J Med Chem, 2020).
Activity calls are given as the source filed them. No cut-off for these calls is given here.

How the values were obtained:
[1] = Apparent permeability across basolateral to apical side in dog MDCK-MDR1 cells by HPLC-MS/MS analysis; type: ADME, cell-based, Canis lupus familiaris
Summary of the method: (§1)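 MDR1-MDCK monolayers, bidirectional permeability (A→B and B→A), compound quantified by HPLC/MS/MS and expressed as Papp (10^-6 cm/s). Efflux ratio B–A/A–B. High BBB permeability taken as Papp A–B >3.0 with efflux ratio <3; efflux ratio >3 counted as high efflux.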

[2] = Apparent permeability across apical to basolateral side in dog MDCK-MDR1 cells by HPLC-MS/MS analysis; type: ADME, cell-based, Canis lupus familiaris; summary of the method: as §1
[3] = Apparent permeability across basolateral to apical side in human Caco2 cells by HPLC-MS/MS analysis; type: ADME, cell-based; conditions: Caco-2
Summary of the method: (§2)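 Caco-2 monolayers, two-way permeability (apical→basolateral and basolateral→apical), compound monitored by HPLC/MS/MS and reported as Papp (10^-6 cm/s). Papp >1.0x10^-6 cm/s with efflux ratio <3 classed as high permeability/no efflux.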

[4] = Apparent permeability across apical to basolateral side in human Caco2 cells by HPLC-MS/MS analysis; type: ADME, cell-based; conditions: Caco-2; summary of the method: as §2
[5] = Stability in mouse liver microsomes assessed as half life at 1 uM incubated for 60 mins by LC-MS/MS analysis; type: ADME, Microsome
Summary of the method: (§3)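 Compound at 1 µM incubated at 37°C with liver microsomes in 100 mM potassium phosphate pH 7.4 and 5 mM MgCl2. Reaction started with 1 mM NADPH, sampled at 30, 45 and 60 min and quenched with acetonitrile/0.1% formic acid. Parent loss measured by LC-MS against t=0 with propranolol internal standard. Half-life from single-phase exponential fit, in duplicate.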

[6] = test system: Rattus norvegicus; test: Anti-parkinson's disease activity in Sprague-Dawley rat model of L-DOPA-induced dyskinesia at 0.1 to 3 mg/kg, ip administered for 3 days; type: functional, organism-based
[7] = Cmax in Sprague-Dawley rat plasma at 3 mg/kg, sc measured upto 8 hrs by LC-MS/MS analysis; type: ADME, organism-based; parameters: dose 3 mg/kg, route subcutaneous
Summary of the method: (§4)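 Male Sprague-Dawley rats (250–300 g) given a single s.c. dose of 3 mg/kg (2 mL/kg) as a 1.5 mg/ml solution in 5% dimethylacetamide/95% of 30% SBECD. Plasma (K2-EDTA) and brain collected at 0.5, 1, 2, 4 and 8 h. Brain homogenised 1:4 w/v in water. Terfenadine internal standard, positive-ion ESI LC-MS/MS. Noncompartmental analysis, linear trapezoidal AUC to 8 h. Brain values are total.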

[8] = Tmax in Sprague-Dawley rat brain at 3 mg/kg, sc measured upto 8 hrs by LC-MS/MS analysis; type: ADME, organism-based; summary of the method: as §4
[9] = test system: Rattus norvegicus; test: Anti-parkinson's disease activity in 6-OHDA-induced hemi-lesioned Sprague-Dawley rat model of Parkinson's disease assessed as increase in time spent on rotarod at 0.1 to 3 mg/kg, ip administered for 3 days and measured after 20 mins of compound administration by rotarod test; type: functional
Summary of the method: (§5)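 Rats received unilateral 6-OHDA (8 µg freebase) into the medial forebrain bundle and were enrolled if they made >7 ipsilateral turns/min after D-amphetamine 5 mg/kg i.p. They were trained to reproducible performance, then given acute i.p. doses or vehicle (saline + 5% Tween 80, 1% DMSO) with 3-day washouts. Contralateral paw scored at 20 and 90 min in bar and drag tests. Rotarod started at 5 rpm, rising 5 rpm/180 s, expressed as % of control. Analysis by two-way ANOVA with Bonferroni.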

[10] = Stability in rat liver microsomes assessed as half life at 1 uM incubated for 60 mins by LC-MS/MS analysis; type: ADME, Microsome; summary of the method: as §3
[11] = Half life in Sprague-Dawley rat plasma at 3 mg/kg, sc measured upto 8 hrs by LC-MS/MS analysis; type: ADME, organism-based; summary of the method: as §4
[12] = Half life in Sprague-Dawley rat brain at 3 mg/kg, sc measured upto 8 hrs by LC-MS/MS analysis; type: ADME, organism-based; summary of the method: as §4
[13] = AUClast in Sprague-Dawley rat brain at 3 mg/kg, sc measured upto 8 hrs by LC-MS/MS analysis; type: ADME, organism-based; parameters: time < 8 hr, dose 3 mg/kg, route subcutaneous; summary of the method: as §4
[14] = Cmax in Sprague-Dawley rat brain at 3 mg/kg, sc measured upto 8 hrs by LC-MS/MS analysis; type: ADME, organism-based; parameters: dose 3 mg/kg, route subcutaneous; summary of the method: as §4
[15] = AUClast in Sprague-Dawley rat plasma at 3 mg/kg, sc measured upto 8 hrs by LC-MS/MS analysis; type: ADME, organism-based; parameters: dose 3 mg/kg, time < 8 hr, route subcutaneous; summary of the method: as §4
[16] = test system: Rattus norvegicus; test: Anti-parkinson's disease activity in Sprague-Dawley rat model of L-DOPA-induced dyskinesia at 0.01 to 1 mg/kg, ip administered for 3 days; type: functional, organism-based
[17] = test system: Rattus norvegicus; test: Anti-parkinson's disease activity in 6-OHDA-induced hemi-lesioned Sprague-Dawley rat model of Parkinson's disease assessed as increase in stepping activity at 0.1 to 3 mg/kg, ip administered for 3 days and measured after 90 mins of compound administration by drag test; type: functional, organism-based; summary of the method: as §5
[18] = Tmax in Sprague-Dawley rat plasma at 3 mg/kg, sc measured upto 8 hrs by LC-MS/MS analysis; type: ADME, organism-based; summary of the method: as §4
[19] = test system: Rattus norvegicus; test: Anti-parkinson's disease activity in 6-OHDA-induced hemi-lesioned Sprague-Dawley rat model of Parkinson's disease assessed as reduction in immobility time at 0.1 to 3 mg/kg, ip administered for 3 days and measured after 20 mins of compound administration by bar test; type: functional; parameters: scale not given: the % may be the effect or the level left; summary of the method: as §5
[20] = Stability in human liver microsomes assessed as half life at 1 uM incubated for 60 mins by LC-MS/MS analysis; type: ADME, Microsome; summary of the method: as §3
[21] = test system: Rattus norvegicus; test: Anti-parkinson's disease activity in 6-OHDA-induced hemi-lesioned Sprague-Dawley rat model of Parkinson's disease assessed as increase in time spent on rotarod at 0.01 to 1 mg/kg, ip administered for 3 days and measured after 20 mins of compound administration by rotarod test; type: functional, organism-based; summary of the method: as §5
[22] = test system: Rattus norvegicus; test: Anti-parkinson's disease activity in 6-OHDA-induced hemi-lesioned Sprague-Dawley rat model of Parkinson's disease assessed as increase in stepping activity at 0.01 to 1 mg/kg, ip administered for 3 days and measured after 90 mins of compound administration by drag test; type: functional, organism-based; summary of the method: as §5
[23] = test system: Rattus norvegicus; test: Anti-parkinson's disease activity in 6-OHDA-induced hemi-lesioned Sprague-Dawley rat model of Parkinson's disease assessed as reduction in immobility time at 0.01 to 1 mg/kg, ip administered for 3 days and measured after 20 mins of compound administration by bar test; type: functional, organism-based; summary of the method: as §5

Row | Structure (SMILES) | Papp B→A [1] [×10⁻⁶ cm/s] | Papp A→B [2] [×10⁻⁶ cm/s] | Papp B→A [3] [×10⁻⁶ cm/s] | Papp A→B [4] [×10⁻⁶ cm/s] | half-life at 1 µM [5] [h] | Activity [6] | Cmax [7] [nM] | Tmax [8] [h] | half-life at 1 µM [10] [h] | half-life [11] [h] | half-life [12] [h] | AUC(0-t) at 8 h [13] [µM·h] | Cmax [14] [nM] | AUC(0-t) at 8 h [15] [µM·h] | Activity [16] | Tmax [18] [h] | half-life at 1 µM [20] [h] | Activity [21] | Activity [22] | Activity [23] | further results
1 | CC(C)[C@H]1CC[C@@H](N2CCC(n3cc(CCN)c4ccccc43)CC2)CC1.Cl.Cl | 22.1 | 0.6 | 6.49 | 4.36 | > 1 |  |  |  |  |  |  |  |  |  |  |  |  |  |  |  | 
2 | CC(C)[C@H]1CC[C@@H](N2CCC(n3ccc4ccccc43)CC2)CC1 | 15.2 | 28.8 | 19.1 | 24 |  | inactive | 626 | 0.5 | 0.0967 | 2.19 | 2.43 | 10.1 | 4170 | 1.96 | inactive | 1 | 0.0883 |  |  |  | Activity [9]: 20%; Activity [17]: Active; Activity [19]: 25%
3 | CC(C)[C@H]1CC[C@@H](N2CCC(n3cc(CN)c4ccccc43)CC2)CC1 | 14.4 | 0.34 | 4.92 | 4.64 |  | inactive | 529 | 4 | > 1 | 2.61 | 10.8 | 6.13 | 956 | 1 | inactive | 0.5 | > 1 | Active | Active | Active | 
4 | CC(C)[C@H]1CC[C@@H](N2CCC(N3CCc4ccccc43)CC2)CC1 | 33.8 | 26.8 | 25 | 30 | 0.0467 | inactive | 456 | 0.5 |  | 2.13 | 2.71 | 6.7 | 3070 | 1.25 | inactive | 0.5 |  | Active | Active | Active | 
